Test results taken from PMC7967294 (ACS chemical neuroscience, 2020).

Legend:
[1] = target: T1, GluN1/GluN2B (Rattus norvegicus, UniProt P35439+Q00960); conditions: cited from earlier work
[2] = system: GluN2C- and GluN2D-containing NMDARs; assay: Two electrode voltage clamp recording, Xenopus oocytes, CIQ-sensitive subunits; type: cell-based, rat
[3] = target: T2, GluN1/GluN2A (Rattus norvegicus, UniProt P35439+Q00959); conditions: cited from earlier work
[4] = target: T3, GluN1/GluN2C (Rattus norvegicus, UniProt P35439+Q00961); assay: Two electrode voltage clamp recording, Xenopus oocytes; type: cell-based
In short: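 Xenopus oocytes expressing GluN1/GluN2 (1:2 cRNA) were clamped at −40 mV at 23 °C, 2–5 days post-injection, with 30 μM glycine in all solutions. Test compound was applied at increasing concentrations during saturating 100 μM glutamate/30 μM glycine. […] Data came from 5–22 oocytes, 2–3 batches.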

[5] = target: T2, GluN1/GluN2A; conditions: cited from earlier work; remark: listed apart in the source
[6] = target: T1, GluN1/GluN2B; conditions: cited from earlier work; remark: listed apart in the source
[7] = target: T4, GluN1/GluN2D (Rattus norvegicus, UniProt P35439+Q62645); conditions: cited from earlier work
T4 sequence (Q62645 28-1323, other chains not shown): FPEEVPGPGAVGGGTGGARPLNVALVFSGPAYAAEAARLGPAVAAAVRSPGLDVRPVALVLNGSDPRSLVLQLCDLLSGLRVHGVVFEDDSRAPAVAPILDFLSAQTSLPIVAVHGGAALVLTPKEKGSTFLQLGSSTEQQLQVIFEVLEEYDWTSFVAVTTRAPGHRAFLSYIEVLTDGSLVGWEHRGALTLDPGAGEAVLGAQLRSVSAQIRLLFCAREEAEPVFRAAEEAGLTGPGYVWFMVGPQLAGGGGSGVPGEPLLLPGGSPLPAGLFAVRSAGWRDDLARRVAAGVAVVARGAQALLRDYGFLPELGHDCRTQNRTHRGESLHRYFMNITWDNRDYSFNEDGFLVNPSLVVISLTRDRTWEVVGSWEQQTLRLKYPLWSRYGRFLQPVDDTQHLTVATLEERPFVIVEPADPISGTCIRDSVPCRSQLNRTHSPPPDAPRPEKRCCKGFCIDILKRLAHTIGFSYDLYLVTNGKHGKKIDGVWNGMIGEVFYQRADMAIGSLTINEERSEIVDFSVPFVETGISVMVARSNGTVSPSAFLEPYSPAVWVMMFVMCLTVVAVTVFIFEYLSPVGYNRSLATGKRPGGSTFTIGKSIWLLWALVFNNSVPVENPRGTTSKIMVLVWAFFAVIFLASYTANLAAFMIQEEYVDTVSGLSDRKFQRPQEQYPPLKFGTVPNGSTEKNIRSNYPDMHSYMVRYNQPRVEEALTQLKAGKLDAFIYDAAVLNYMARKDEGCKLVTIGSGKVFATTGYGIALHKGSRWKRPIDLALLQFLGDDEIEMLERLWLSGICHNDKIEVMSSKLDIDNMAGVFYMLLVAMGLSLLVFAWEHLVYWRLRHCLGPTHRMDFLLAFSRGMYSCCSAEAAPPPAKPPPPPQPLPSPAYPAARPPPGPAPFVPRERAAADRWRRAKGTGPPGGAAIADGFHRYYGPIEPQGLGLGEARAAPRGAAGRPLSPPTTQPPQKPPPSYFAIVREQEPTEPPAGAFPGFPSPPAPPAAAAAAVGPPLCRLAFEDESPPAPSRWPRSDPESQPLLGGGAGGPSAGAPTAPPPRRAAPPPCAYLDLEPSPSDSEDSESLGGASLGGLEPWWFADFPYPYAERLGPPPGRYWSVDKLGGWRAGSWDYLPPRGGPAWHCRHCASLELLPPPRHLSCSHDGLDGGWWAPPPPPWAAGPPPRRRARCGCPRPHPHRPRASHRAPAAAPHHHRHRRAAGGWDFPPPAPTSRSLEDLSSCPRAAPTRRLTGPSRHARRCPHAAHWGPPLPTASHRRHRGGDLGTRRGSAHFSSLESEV

[8] = target: T4, GluN1/GluN2D; assay: Two electrode voltage clamp recording, Xenopus oocytes; type: cell-based
[9] = target: T3, GluN1/GluN2C; conditions: cited from earlier work
[10] = target: T1, GluN1/GluN2B; assay: Two electrode voltage clamp recording, Xenopus oocytes; type: cell-based; conditions: read-out: response, % of control
In short: (§1)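 Defolliculated stage V–VI Xenopus laevis oocytes were injected with GluN1 and GluN2 cRNA at a 1:2 ratio (0.2–10 ng total) and recorded 2–5 days later at 23 °C by two-electrode voltage clamp at −40 mV, with gravity-fed solutions. Currents evoked by 100 μM glutamate plus 30 μM glycine were measured with 100 μM test compound, as % of control; n = 6 oocytes.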

[11] = target: T2, GluN1/GluN2A; assay: as above; type: cell-based; conditions: read-out: response, % of control
In short: as §1

[12] = saturating glutamate and glycine, oocytes

T2 sequence (Q00959 23-1464, other chains not shown): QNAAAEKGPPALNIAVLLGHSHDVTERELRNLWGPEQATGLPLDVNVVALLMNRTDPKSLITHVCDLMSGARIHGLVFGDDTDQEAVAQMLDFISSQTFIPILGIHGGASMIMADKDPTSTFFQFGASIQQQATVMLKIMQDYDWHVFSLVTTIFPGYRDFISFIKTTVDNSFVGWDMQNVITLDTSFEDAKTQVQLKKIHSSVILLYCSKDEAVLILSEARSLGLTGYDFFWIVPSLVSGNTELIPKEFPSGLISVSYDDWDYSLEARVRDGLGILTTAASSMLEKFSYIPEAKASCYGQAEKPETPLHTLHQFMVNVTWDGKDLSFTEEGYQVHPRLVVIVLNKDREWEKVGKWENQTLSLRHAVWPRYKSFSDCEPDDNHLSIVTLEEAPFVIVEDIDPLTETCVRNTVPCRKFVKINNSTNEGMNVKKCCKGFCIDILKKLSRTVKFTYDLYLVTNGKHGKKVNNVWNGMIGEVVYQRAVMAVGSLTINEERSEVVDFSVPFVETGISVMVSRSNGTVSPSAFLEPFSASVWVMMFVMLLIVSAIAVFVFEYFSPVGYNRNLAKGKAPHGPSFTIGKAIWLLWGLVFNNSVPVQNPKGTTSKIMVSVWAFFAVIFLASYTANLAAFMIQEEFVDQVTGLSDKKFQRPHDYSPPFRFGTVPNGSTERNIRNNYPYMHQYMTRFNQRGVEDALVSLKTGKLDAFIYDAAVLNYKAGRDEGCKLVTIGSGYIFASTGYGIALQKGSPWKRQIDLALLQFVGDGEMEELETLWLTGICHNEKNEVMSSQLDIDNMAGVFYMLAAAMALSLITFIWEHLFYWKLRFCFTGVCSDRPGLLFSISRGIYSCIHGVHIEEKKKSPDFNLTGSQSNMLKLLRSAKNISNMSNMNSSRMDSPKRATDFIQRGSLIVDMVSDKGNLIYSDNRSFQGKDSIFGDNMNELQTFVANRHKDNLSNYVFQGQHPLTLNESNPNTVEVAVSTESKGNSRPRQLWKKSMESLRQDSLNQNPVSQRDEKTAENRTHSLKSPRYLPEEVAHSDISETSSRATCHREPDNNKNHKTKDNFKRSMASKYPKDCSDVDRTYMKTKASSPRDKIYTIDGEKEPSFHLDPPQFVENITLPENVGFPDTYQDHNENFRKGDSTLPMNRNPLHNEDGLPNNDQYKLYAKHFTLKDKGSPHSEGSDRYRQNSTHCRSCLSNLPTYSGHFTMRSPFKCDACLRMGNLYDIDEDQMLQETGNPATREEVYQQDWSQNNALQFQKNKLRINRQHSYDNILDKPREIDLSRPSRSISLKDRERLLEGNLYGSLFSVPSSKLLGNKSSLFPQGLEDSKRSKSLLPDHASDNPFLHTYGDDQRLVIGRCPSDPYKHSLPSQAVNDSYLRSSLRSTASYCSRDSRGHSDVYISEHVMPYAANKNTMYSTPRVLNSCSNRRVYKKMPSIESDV
T1 sequence (Q00960 27-1482, other chains not shown): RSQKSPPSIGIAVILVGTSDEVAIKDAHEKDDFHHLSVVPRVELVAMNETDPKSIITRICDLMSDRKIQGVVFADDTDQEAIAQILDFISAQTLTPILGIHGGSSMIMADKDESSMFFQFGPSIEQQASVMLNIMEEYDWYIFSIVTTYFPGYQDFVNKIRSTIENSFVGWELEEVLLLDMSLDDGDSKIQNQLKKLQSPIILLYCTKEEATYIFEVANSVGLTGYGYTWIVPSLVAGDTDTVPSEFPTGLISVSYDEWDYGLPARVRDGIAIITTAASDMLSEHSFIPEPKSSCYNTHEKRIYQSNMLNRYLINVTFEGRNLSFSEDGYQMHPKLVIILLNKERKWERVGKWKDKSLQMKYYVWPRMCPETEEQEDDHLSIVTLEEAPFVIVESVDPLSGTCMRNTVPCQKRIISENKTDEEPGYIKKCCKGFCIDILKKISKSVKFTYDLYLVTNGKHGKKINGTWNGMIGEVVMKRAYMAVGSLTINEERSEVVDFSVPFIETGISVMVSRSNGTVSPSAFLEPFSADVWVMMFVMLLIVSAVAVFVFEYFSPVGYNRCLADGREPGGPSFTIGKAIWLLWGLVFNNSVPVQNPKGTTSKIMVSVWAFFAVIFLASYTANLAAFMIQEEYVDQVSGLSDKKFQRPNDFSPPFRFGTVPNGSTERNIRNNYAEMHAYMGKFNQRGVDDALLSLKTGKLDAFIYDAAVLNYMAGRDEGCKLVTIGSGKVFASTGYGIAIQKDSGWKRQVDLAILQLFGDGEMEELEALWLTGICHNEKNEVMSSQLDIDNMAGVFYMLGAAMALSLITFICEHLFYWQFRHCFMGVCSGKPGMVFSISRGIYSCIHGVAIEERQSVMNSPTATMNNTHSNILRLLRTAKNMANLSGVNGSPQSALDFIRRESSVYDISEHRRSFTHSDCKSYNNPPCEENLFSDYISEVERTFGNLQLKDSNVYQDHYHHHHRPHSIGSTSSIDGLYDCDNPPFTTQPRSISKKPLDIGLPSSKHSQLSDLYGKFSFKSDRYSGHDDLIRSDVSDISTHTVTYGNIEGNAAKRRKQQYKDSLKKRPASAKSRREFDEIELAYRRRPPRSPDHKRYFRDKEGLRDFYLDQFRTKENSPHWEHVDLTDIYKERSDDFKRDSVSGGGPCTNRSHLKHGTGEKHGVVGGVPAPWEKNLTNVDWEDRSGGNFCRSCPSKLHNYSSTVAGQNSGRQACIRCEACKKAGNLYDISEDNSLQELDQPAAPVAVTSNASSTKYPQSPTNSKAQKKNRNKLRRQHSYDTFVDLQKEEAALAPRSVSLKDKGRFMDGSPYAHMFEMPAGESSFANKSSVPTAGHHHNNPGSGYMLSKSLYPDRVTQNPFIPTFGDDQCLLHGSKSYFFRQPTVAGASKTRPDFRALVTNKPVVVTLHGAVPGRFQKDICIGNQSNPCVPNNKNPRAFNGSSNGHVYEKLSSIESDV

## COc1ccc(OCC2c3cc(OC)c(OC)cc3CCN2C(=O)c2cccc(Cl)c2)cc1 (single isomer, unassigned; (+)) [CIQ, (+)-(3-chlorophenyl)(6,7-dimethoxy-1-((4-methoxyphenoxy)methyl)-3,4-dihydroisoquinolin-2(1H)-yl)methanone]
[1]
  effect on the deactivation time course following glutamate removal: no detectable effect
[2]; EC30 concentrations of glutamate and glycine
  enhancement of the response at EC30 glutamate and glycine: ≤ 5 fold
[2]; maximally effective agonist
  enhancement of the response to maximally effective glutamate and glycine: 2 fold
[3]
  effect at low agonist concentrations: no effect
[4]; [12]
  potentiation, % of control: 340% ± 27%
[5]
  effect on the deactivation time course following glutamate removal: no detectable effect
[6]
  effect at low agonist concentrations: no effect
[7]
  effect on the deactivation time course following glutamate removal: no detectable effect
[8]; [12]
  potentiation, % of control: 281% ± 10%
[9]
  effect on the deactivation time course following glutamate removal: modest effects

## CNC(=O)N1N=C(c2ccc(N)cc2)c2cc3c(cc2CC1C)OCO3 (centres unmarked) [GYKI 53655]
[4]
  IC50: 143 µM
[10]
  remaining activity at 100 µM: 107%
[8]
  IC50: 133 µM
[11]
  remaining activity at 100 µM: 104%
